# Laboratory results published in ChEMBL document CHEMBL3774372, “Design, physico-chemical properties and biological evaluation of some new N-[(phenoxy)alkyl]- and N-{2-[2-(phenoxy)ethoxy]ethyl}aminoalkanols as anticonvulsant agents” (Bioorg Med Chem, 2016).
# Calls of active or inactive are those of the source.
# Legend:
# Mus musculus [1] = experiment: Neurotoxicity in mouse at 30 mg/kg, ip after 0.5 hrs by rotarod test; format: toxicity, organism-based; conditions: in vivo
# Procedure, shortened: (§1)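 Mice were dosed ip with compound suspended in 0.5% methylcellulose. Rotarod: a 1 in. knurled rod turning at 6 rpm. Neurotoxicity was scored as failure to stay on the rod for at least 1 min in each of three trials. Results are given as the number of animals affected out of the number tested.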
# Mus musculus [2] = experiment: Neurotoxicity in mouse at 50 mg/kg, ip after 2 hrs by rotarod test; format: toxicity, organism-based; conditions: in vivo; procedure, shortened: as §1
# Mus musculus [3] = experiment: Neurotoxicity in mouse at 30 mg/kg, ip after 4 hrs by rotarod test; format: toxicity, organism-based; conditions: in vivo; procedure, shortened: as §1
# Mus musculus [4] = experiment: Neurotoxicity in mouse at 50 mg/kg, ip after 4 hrs by rotarod test; format: toxicity, organism-based; conditions: in vivo; procedure, shortened: as §1
# Mus musculus [5] = experiment: Neurotoxicity in mouse at 100 mg/kg, ip after 0.5 hrs by rotarod test; format: toxicity, organism-based; conditions: in vivo; procedure, shortened: as §1
# Mus musculus [6] = experiment: Neurotoxicity in mouse at 50 mg/kg, ip after 1 hr by rotarod test; format: toxicity, organism-based; conditions: in vivo; procedure, shortened: as §1
# Mus musculus [7] = experiment: Neurotoxicity in mouse at 300 mg/kg, ip after 0.5 hrs by rotarod test; format: toxicity, organism-based; conditions: in vivo; procedure, shortened: as §1
# Mus musculus [8] = experiment: Neurotoxicity in mouse at 100 mg/kg, ip after 4 hrs by rotarod test; format: toxicity, organism-based; conditions: in vivo; procedure, shortened: as §1
# Vibrio harveyi [9] = experiment: Mutagenicity in Vibrio harveyi BB7 assessed as number of colonies after 48 hrs (reference value: 13 to 14 no_unit); format: ADME, organism-based; conditions: in vivo
# Procedure, shortened: (§2)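 Vibrio harveyi mutagenicity test: test compound was added to exponentially growing cultures (A600 = 0.1, 30 °C) and grown to OD600 0.3–0.4. Then 5 × 10^6 cells were plated on BOSS agar with neomycin (final 100 µg/mL) and incubated 48 h at 30 °C. Neomycin-resistant colonies were counted. Triplicate; controls were water, DMSO and NQNO 40 ng/mL.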
# Mus musculus [10] = experiment: Anticonvulsant activity in mouse assessed as protection against subcutaneous pentylenetetrazol-induced seizures at 100 mg/kg, ip measured after 4 hrs; format: functional, organism-based
# Procedure, shortened: (§3)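 Mice dosed ip as 0.5% methylcellulose suspension; pentylenetetrazole 85 mg/kg in 0.9% NaCl injected subcutaneously into posterior midline, animals watched at least 30 min. Protection = no threshold seizure (single clonic spasm episode lasting ≥5 s); scored protected/tested.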
# Vibrio harveyi [11] = experiment: Antimutagenic activity against Vibrio harveyi BB7X assessed as inhibition of NQNO-induced mutagenicity after 48 hrs; format: functional
# Procedure, shortened: (§4)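 V. harveyi cultures grown exponentially to A600 0.1 at 30 °C, exposed to test compound for 15 min, then to NQNO, and grown on to A600 0.3–0.4. 5 × 10⁶ cells plated on BOSS agar with neomycin (100, final). Neomycin-resistant colonies counted after 48 h at 30 °C. Result given as % inhibition of NQNO mutagenicity; three independent repeats.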
# in vitro [12] = conditions: mouse, liver microsomes
# Mus musculus [13] = experiment: Anticonvulsant activity in mouse assessed as protection against subcutaneous pentylenetetrazol-induced seizures at 100 mg/kg, ip measured after 0.5 hrs; format: functional, organism-based; procedure, shortened: as §3
# Mus musculus [14] = experiment: Anticonvulsant activity in mouse assessed as protection against subcutaneous pentylenetetrazol-induced seizures at 30 mg/kg, ip measured after 0.5 hrs; format: functional, organism-based; procedure, shortened: as §3
# in vitro [15] = conditions: mouse, liver microsomes; remark: listed apart in the source
# Mus musculus [16] = experiment: Anticonvulsant activity in mouse assessed as protection against maximal electric shock-induced seizures at 30 mg/kg, ip measured after 4 hrs; format: functional, organism-based
# Procedure, shortened: (§5)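 Mice dosed ip with suspension in 0.5% methylcellulose; maximal electroshock applied at the listed time after dosing. Protection = abolition of hindlimb tonic extension component of seizure; reported as animals protected/animals tested.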
# [17] = Retention time of the compound in mouse liver microsomes at 20 uM preincubated for 15 mins followed by addition of NADPH-regenerating system measured after 5 to 90 mins by […] analysis; format: ADME
# Procedure, shortened: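 Mouse liver microsomes (0.4 mg/mL) with test compound (20 µM) in 100 mM potassium phosphate, pH 7.4, were preincubated 15 min at 37 °C. An NADPH-regenerating system was then added and incubation ran 5–90 min at 37 °C. Levallorphan (20 µM) served as internal standard, and reactions were quenched with perchloric acid. The supernatant was analysed by UPLC/MS. Duplicate incubations.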
# Vibrio harveyi [18] = experiment: Antimutagenic activity against Vibrio harveyi BB7 assessed as inhibition of NQNO-induced mutagenicity after 48 hrs; format: functional; procedure, shortened: as §4
# Vibrio harveyi [19] = experiment: Antimutagenic activity against Vibrio harveyi BB7M assessed as inhibition of NQNO-induced mutagenicity after 48 hrs; format: functional; procedure, shortened: as §4
# Vibrio harveyi [20] = experiment: Antimutagenic activity against Vibrio harveyi BB7XM assessed as inhibition of NQNO-induced mutagenicity after 48 hrs; format: functional; procedure, shortened: as §4
# Mus musculus [21] = experiment: Anticonvulsant activity in mouse assessed as protection against maximal electric shock-induced seizures at 100 mg/kg, ip measured after 0.5 hrs; format: functional, organism-based; procedure, shortened: as §5
# Mus musculus [22] = experiment: Anticonvulsant activity in mouse assessed as protection against subcutaneous pentylenetetrazol-induced seizures at 30 mg/kg, ip measured after 4 hrs; format: functional, organism-based; procedure, shortened: as §3
# Vibrio harveyi [23] = experiment: Mutagenicity in Vibrio harveyi BB7M assessed as number of colonies after 48 hrs (reference value: 13 to 14 no_unit); format: ADME, organism-based; conditions: in vivo; procedure, shortened: as §2
# Vibrio harveyi [24] = experiment: Mutagenicity in Vibrio harveyi BB7XM assessed as number of colonies after 48 hrs (reference value: 14 no_unit); format: ADME, organism-based; conditions: in vivo; procedure, shortened: as §2
# Vibrio harveyi [25] = experiment: Mutagenicity in Vibrio harveyi BB7X assessed as number of colonies after 48 hrs (reference value: 15 to 16 no_unit); format: ADME, organism-based; conditions: in vivo; procedure, shortened: as §2
# Mus musculus [26] = experiment: Anticonvulsant activity in mouse assessed as protection against maximal electric shock-induced seizures at 30 mg/kg, ip measured after 0.5 hrs; format: functional, organism-based; procedure, shortened: as §5
smiles,measurement,setting,value
Cc1cccc(C)c1OCCOCCN[C@H](C)CO,Activity,Mus musculus [1],Non-toxic
same,Activity,Mus musculus [2],Non-toxic
same,Activity,Mus musculus [3],Non-toxic
same,Activity,Mus musculus [4],Non-toxic
same,Activity,Mus musculus [5],Toxic
same,Activity,Mus musculus [6],Non-toxic
same,Activity,Mus musculus [7],Toxic
Cc1cc(C)c(OCCOCCNC(C)CO)c(C)c1 (centres undefined),Activity,Mus musculus [8],Non-toxic
same,Activity,Mus musculus [1],Non-toxic
same,Activity,Vibrio harveyi [9],25
same,Activity,Mus musculus [10],inactive
same,inhibition (INH),Vibrio harveyi [11],38%
same,microsomal CLint at 20 µM,in vitro [12],13 µL/min/mg
same,Activity,Mus musculus [13],inactive
same,Activity,Mus musculus [14],inactive
same,half-life at 20 µM,in vitro [15],2.27 h
same,Activity,Mus musculus [3],Non-toxic
same,Activity,Mus musculus [16],inactive
same,Retention_time,[17],4.31 min
same,inhibition (INH),Vibrio harveyi [18],81%
same,inhibition (INH),Vibrio harveyi [19],62%
same,inhibition (INH),Vibrio harveyi [20],43%
same,Activity,Mus musculus [21],Active
same,Activity,Mus musculus [22],inactive
same,Activity,Vibrio harveyi [23],19
same,Activity,Vibrio harveyi [24],24
same,Activity,Vibrio harveyi [25],24
same,Activity,Mus musculus [7],Toxic
same,Activity,Mus musculus [26],inactive
